Measured values of several laboratories.
Each line is one published result; the experiments were not run side by side. Values after ≈ are worked out from the molar mass of the structure shown.

Cc1nn(-c2ccccc2)c2c1C(c1c[nH]c3ccccc13)N(C(=O)c1ccncc1)N2 (stereo not drawn)
MIC (Cryptococcus neoformans; microbial growth; clinical isolate): 4 µg/mL (≈ 9.51 µM)

O=C1C(Br)=C(Br)C(=O)c2ccccc21
MIC (Nakaseomyces glabratus; microbial growth, broth dilution; ATCC2001; 24 h): 6.25 µg/mL (≈ 19.8 µM)

C=CC(=O)NC1CCN(c2ncc3ncnc(Nc4ccc(Oc5ccc6c(c5)ncn6C)c(C)c4)c3n2)CC1
EC50 (LUDLU-1; cell growth or viability): 6.21 µM

C=CC(=O)N1CCN(c2nc(=O)n(-c3c(C)ccnc3C(C)C)c3nc(-c4c(O)cccc4F)c(F)cc23)[C@@H](C)C1
IC50 (ASPC1; cell growth or viability, ATP luminescence): > 10 µM

Cc1nn(-c2ccccc2)c2c1C(c1ccc([N+](=O)[O-])cc1)N(C(=O)c1ccncc1)N2 (stereo not drawn)
MIC (Cryptococcus neoformans; microbial growth; clinical isolate): 64 µg/mL (≈ 150 µM)

C[C@@H]1[C@H](O)[C@@H](C)/C=C/C=C/C=C/C=C/C=C/C=C/C=C/[C@H](O[C@@H]2O[C@H](C)[C@@H](O)[C@H](N)[C@@H]2O)C[C@@H]2O[C@](O)(C[C@@H](O)C[C@@H](O)[C@H](O)CC[C@@H](O)C[C@@H](O)CC(=O)O[C@H]1C)C[C@H](O)[C@H]2C(=O)O
MIC (Nakaseomyces glabratus; microbial growth, broth dilution; ATCC2001; 24 h): 4 µg/mL (≈ 4.33 µM)

CO[C@]12C[C@@H](COC(=O)c3cncc(Br)c3)CN(C)[C@@H]1Cc1cn(C)c3cccc2c13
IC50 (CNE-2; cell growth or viability, MTT; 48 h): 12.9 µM

C=C(F)C(=O)N1CCN(c2nc(OC[C@@H]3CCCN3C)nc3c2CCN(c2cccc4cccc(Cl)c24)C3)C[C@@H]1CC#N
IC50 (SW756; cell growth or viability, ATP luminescence): 0.888 µM

Cc1nn(-c2ccccc2)c2c1C(c1ccc(Cl)cc1)N(C(=O)c1ccncc1)N2 (stereo not drawn)
MIC (Cryptococcus neoformans; microbial growth; clinical isolate): 32 µg/mL (≈ 76.9 µM)

CC(C)=CCC/C(C)=C/CO
MFC (Cryptococcus neoformans; microbial killing, broth dilution; clinical isolate): 800 µg/mL (≈ 5190 µM)

COc1ccc(C2c3c(C)nn(-c4ccccc4)c3NN2C(=O)c2ccncc2)cc1 (stereo not drawn)
MIC (Cryptococcus neoformans; microbial growth; clinical isolate): > 100 µg/mL

Nc1ccc(/C=C/C(=O)N2CCc3c(oc4c(-c5ccc(F)cc5)cc(-c5ccc(C(=O)N6CCC(F)(F)CC6)nn5)cc34)C2)cn1
IC50 (ASPC1; cell growth or viability, CCK-8; 72 h): 0.34 µM
